Assay results as given in ChEMBL document CHEMBL1156146 (Bioorg Med Chem Lett, 2009).
Calls of active or inactive are those of the source. The calls are words filed in the database; no cut-off is given here.

Experiments:
[1] = molecular target: T1, 5-lipoxygenase (Solanum tuberosum, UniProt O49150); experiment: Inhibition of potato 5-LOX after 5 mins by enzyme immuno assay
T1 sequence (O49150 whole entry): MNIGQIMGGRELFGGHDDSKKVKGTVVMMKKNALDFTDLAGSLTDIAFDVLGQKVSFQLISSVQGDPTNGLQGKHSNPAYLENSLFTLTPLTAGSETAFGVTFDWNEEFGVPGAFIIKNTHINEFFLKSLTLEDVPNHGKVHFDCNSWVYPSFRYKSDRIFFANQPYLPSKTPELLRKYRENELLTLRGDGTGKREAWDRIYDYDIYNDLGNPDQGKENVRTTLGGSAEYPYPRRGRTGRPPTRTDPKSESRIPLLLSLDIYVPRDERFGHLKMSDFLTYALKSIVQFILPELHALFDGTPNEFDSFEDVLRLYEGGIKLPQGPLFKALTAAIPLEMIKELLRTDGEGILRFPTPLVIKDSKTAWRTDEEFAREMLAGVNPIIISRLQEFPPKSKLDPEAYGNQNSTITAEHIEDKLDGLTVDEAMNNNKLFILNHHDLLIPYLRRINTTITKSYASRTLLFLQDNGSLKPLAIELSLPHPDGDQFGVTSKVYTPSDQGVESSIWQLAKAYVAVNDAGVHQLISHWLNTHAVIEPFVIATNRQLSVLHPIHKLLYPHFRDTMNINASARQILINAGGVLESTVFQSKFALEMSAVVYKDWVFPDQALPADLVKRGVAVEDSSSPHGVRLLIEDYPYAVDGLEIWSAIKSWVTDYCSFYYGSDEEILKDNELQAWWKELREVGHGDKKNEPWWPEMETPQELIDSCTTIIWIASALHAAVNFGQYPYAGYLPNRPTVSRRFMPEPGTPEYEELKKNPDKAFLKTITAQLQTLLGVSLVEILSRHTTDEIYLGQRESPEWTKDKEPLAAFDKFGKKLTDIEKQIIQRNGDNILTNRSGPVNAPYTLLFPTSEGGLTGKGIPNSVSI
Summary of the method: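 Potato 5-LOX inhibition measured with a LOX assay kit. IC50 is the mean of two determinations, deviation from the mean <10%.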

[2] = test system: Rattus norvegicus; experiment: Ratio of compound ED50 to aspirin ED50 for inhibition of carrageenan-induced foot paw edema in po dosed rat after 3 hrs; assay type: functional
[3] = molecular target: T2, Prostaglandin G/H synthase 2 (Homo sapiens, UniProt P35354); experiment: Inhibition of human recombinant COX-2 by enzyme immuno assay
T2 sequence (P35354 whole entry): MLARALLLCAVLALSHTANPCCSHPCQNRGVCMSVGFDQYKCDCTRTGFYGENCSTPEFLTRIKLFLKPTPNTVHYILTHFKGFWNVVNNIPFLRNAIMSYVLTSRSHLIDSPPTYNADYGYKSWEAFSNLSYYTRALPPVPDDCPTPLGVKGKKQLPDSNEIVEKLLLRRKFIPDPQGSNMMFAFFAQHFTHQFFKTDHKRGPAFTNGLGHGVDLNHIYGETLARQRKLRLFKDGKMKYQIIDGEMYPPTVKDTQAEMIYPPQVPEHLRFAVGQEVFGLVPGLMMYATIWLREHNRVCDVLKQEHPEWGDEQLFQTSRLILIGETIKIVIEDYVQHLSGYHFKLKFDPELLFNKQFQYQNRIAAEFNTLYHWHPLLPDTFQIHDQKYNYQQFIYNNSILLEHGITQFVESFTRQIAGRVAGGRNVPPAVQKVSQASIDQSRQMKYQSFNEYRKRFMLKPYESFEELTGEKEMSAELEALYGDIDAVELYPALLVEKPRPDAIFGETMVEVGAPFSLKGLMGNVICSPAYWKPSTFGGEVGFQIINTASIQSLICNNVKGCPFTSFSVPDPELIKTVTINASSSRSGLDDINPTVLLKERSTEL

[4] = test system: Rattus norvegicus; experiment: Antiinflammatory activity against assessed as inhibition of carrageenan-induced foot paw edema in po dosed rat after 3 hrs; assay type: functional
Summary of the method: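 Oral dosing; edema induced by carrageenan in rat paw and measured 3 h after administration. ED50 (µmol/kg) derived from the dose–response.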

[5] = test system: Rattus norvegicus; experiment: Gastrointestinal toxicity in rat assessed ulcer index at 1.38 mmol/kg, po after 6 hrs relative to aspirin; assay type: organism-based; conditions: in vivo
Summary of the method: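 Rats fasted 24 h (water allowed) and dosed orally at 1.38 mmol/kg as a suspension in 1% methylcellulose. Killed 6 h later; stomachs opened along greater curvature, rinsed, and lesions measured by magnifier. Lesions up to 1 mm rated 1, 1–2 mm rated 2, >2 mm rated by length in mm. UI is summed lesion length per stomach averaged over n = 4; mean ± SEM.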

[6] = molecular target: Prostaglandin G/H synthase 1 (Ovis aries) (UniProt P05979); experiment: Inhibition of ovine COX-1 by enzyme immuno assay
[7] = Selectivity index, ratio of IC50 for ovine COX-1 to IC50 for human recombinant COX-2
[8] = test system: Rattus norvegicus; experiment: Ratio of compound ED50 to ibuprofen ED50 for inhibition of carrageenan-induced foot paw edema in po dosed rat after 3 hrs; assay type: functional
Summary of the method: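 Carrageenan-induced paw edema in rats, test compound given orally. […] The ratio compares the compound ED50 with the ibuprofen ED50 from this model.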

SMILES	IC50 [1] [µM]	IC50 [3] [µM]	IC50 [6] [µM]	Ratio IC50 [7]	Ratio ED50 [2]	ED50 [4]	UI [5]	Ratio ED50 [8]
O=C(O)/C=C/c1ccc(O)c(O)c1 [CAFFEIC ACID]	4							
O=C(O)c1cc(-c2ccc(F)cc2F)ccc1O [DIFLUNISAL]						68 µmol/kg		
CC(=O)Oc1ccccc1C(=O)O [ASPIRIN]						716 µmol/kg	57.4	

The next lines start with results.

IC50 [1] [µM]	IC50 [3] [µM]	IC50 [6] [µM]	Ratio IC50 [7]	SMILES	Ratio ED50 [2]	ED50 [4]	UI [5]	Ratio ED50 [8]
0.37	0.98	15.4	> 15	O=C(O)c1cc(-c2ccn(C(F)F)c(=O)c2)ccc1O	1.6	434 µmol/kg	0	
0.32	17.6	> 100	> 5	CC(=O)NS(=O)(=O)c1ccc(-c2ccn(C(F)F)c(=O)c2)cc1C(=O)O		inactive		
4.7	4.4	> 100	> 22	O=C(O)c1ccc(-c2ccn(C(F)F)c(=O)c2)cc1O	1.4	497 µmol/kg	0	
0.28	2.6	> 100	> 38	CC(=O)NS(=O)(=O)c1cc(-c2ccn(C(F)F)c(=O)c2)ccc1C(=O)O	2.8	258 µmol/kg		1.3
